In brackets after ≈: the same amount, converted by molar mass. Activity calls are given as the source filed them. No cut-off for these calls is given here.
Legend:
[1] = test system: Trypanosoma cruzi; assay: Antitrypanosomal activity against Trypanosoma cruzi Tulahuen strain C2C4 amastigotes infected in rat L6 cells assessed as inhibition of parasite growth incubated for 96 hrs by chlorophenol red-fl-D-galactopyranoside based colorimetric analysis; assay type: functional, organism-based; settings: for IC50: Tulahuen strain C2C4, L6, 96 h; for IC90: Tulahuen strain C2C4, L6, time 96 hrs
Outline: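 Tulahuen strain TcVI T. cruzi expressing β-galactosidase, grown in L6 rat skeletal myoblast host cells. IC50/IC90 growth inhibition. Each value is the mean of ≥2 independent determinations using fresh sample stock.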

[2] = test system: L6; assay: Cytotoxicity against rat L6 cells assessed as reduction in cell viability incubated for 72 hrs by alamar blue assay; assay type: ADME, cell-based; settings: L6, 72 h
[3] = Half life in human liver microsomes incubated for 60 mins
[4] = Kinetic solubility of compound in water sonicated for 15 mins by HPLC analysis
[5] = molecular target: Cytochrome P450 3A4 (Homo sapiens, UniProt P08684); assay: Inhibition of CYP3A4 in human liver microsome using testosterone as substrate
Chain of Cytochrome P450 3A4 (P08684 whole entry): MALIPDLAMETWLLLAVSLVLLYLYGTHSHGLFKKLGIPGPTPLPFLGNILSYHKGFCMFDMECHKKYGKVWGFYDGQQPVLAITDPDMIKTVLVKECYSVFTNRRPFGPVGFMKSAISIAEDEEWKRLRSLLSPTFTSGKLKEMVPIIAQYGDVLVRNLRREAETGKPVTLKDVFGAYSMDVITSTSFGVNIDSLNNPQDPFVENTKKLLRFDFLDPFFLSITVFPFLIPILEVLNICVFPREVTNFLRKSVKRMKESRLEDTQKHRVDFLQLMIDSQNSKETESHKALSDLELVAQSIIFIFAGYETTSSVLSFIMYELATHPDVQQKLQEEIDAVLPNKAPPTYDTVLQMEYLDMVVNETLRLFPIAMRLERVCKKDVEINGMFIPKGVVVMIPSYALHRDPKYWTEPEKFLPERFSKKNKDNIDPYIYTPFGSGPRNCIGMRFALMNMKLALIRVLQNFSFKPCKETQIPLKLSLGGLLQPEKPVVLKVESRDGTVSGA

[6] = Plasma concentration in Swiss mouse at 50 mg/kg, po measured upto 24 hrs by LC-MS/MS analysis
[7] = test system: Trypanosoma cruzi; assay: Antitrypanosomal activity against Trypanosoma cruzi amastigotes assessed as inhibition of parasite growth at 10 ug/ml relative to control
[8] = Selectivity index, ratio of IC50 for cytotoxicity against rat L6 cells to IC50 for antitrypanosomal activity against Trypanosoma cruzi Tulahuen strain C2C4 amastigotes infected in rat L6 cells
[9] = Kinetic solubility of compound in 0.1M HCl at pH 1 sonicated for 15 mins by HPLC analysis; assay type: physicochemical; settings: read-out: Kinetic_solubility
Outline: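 Solid mixed with 0.1 M HCl to a nominal 2 mM, sonicated 15 min, centrifuged 6 min. Supernatant diluted 2-fold and analysed by HPLC. Kinetic solubility from peak area against a DMSO standard solution.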

[10] = test system: Trypanosoma cruzi; assay: Antitrypanosomal activity against Trypanosoma cruzi Y strain amastigotes infected in U2OS cells assessed as inhibition of parasite growth at […] by image-based assay relative to control
[11] = Cytotoxicity against rat 3T3 cells assessed as reduction in cell viability incubated for 72 hrs by alamar blue assay; assay type: ADME, cell-based; settings: NIH3T3, 72 h
[12] = test system: Trypanosoma cruzi; assay: Antitrypanosomal activity against Trypanosoma cruzi Tulahuen strain C2C4 amastigotes infected in […] cells assessed as reduction in parasite growth incubated for 48 hrs by chlorophenol red-fl-D-galactopyranoside based colorimetric analysis; assay type: functional, organism-based; settings: for IC50: Tulahuen strain C2C4, NIH3T3, 48 h; for IC90: Tulahuen strain C2C4, NIH3T3, time 48 hrs
[13] = Inhibition of Trypanosoma cruzi Tulahuen C4 strain CYP51 expressed in Escherichia coli by fluorescence based assay
[14] = test system: Trypanosoma cruzi; assay: Antitrypanosomal activity against Trypanosoma cruzi Tulahuen strain C2C4 amastigotes infected in […] cells assessed as reduction in parasite growth incubated for 48 hrs by chlorophenol red-fl-D-galactopyranoside based colorimetric analysis relative to control; assay type: functional
[15] = Metabolic stability in CD-1 mouse liver microsomes assessed as parent compound remaining incubated for 1 hr; assay type: ADME, Microsome
Outline: (§1)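 Pooled human or CD-1 mouse liver microsomes at 0.4 mg/mL microsomal protein. Percent parent remaining after 1 h incubation.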

[16] = Metabolic stability in human liver microsomes assessed as parent compound remaining incubated for 1 hr; assay type: ADME, Microsome; settings: read-out: Stabilty; outline: as §1
[17] = Selectivity index, ratio of IC50 for cytotoxicity against rat 3T3 cells to IC50 for antitrypanosomal activity against Trypanosoma cruzi Tulahuen strain C2C4 amastigotes infected in rat 3T3 cells; settings: 3T3 cells
[18] = test system: Trypanosoma cruzi; assay: Antitrypanosomal activity against Trypanosoma cruzi Y strain amastigotes infected in U2OS cells assessed as inhibition of parasite growth at 0.37 ug/ml by image-based assay relative to control
[19] = test system: Trypanosoma cruzi; assay: Antitrypanosomal activity against Trypanosoma cruzi Y strain amastigotes infected in U2OS cells assessed as inhibition of parasite growth at 3.3 ug/ml by image-based assay relative to control
[20] = test system: Trypanosoma cruzi; assay: (§2) Antitrypanosomal activity against bloodstream trypomastigotes form of Trypanosoma cruzi Tulahuen strain C2C4 infected in Swiss mouse assessed as reduction in parasitemia at 20 mg/kg, po qd administered for 20 days starting from day 8 post infection and measured for 28 days by neubauer haemocytometer based microscopic analysis; assay type: functional, organism-based; settings: time 20.0 day
Outline: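 Female Swiss mice, 5 per group, infected intraperitoneally with 5 x 10⁴ bloodstream trypomastigotes (Tulahuen). Oral dosing once daily for 20 days from day 8 p.i., with the commercial formulation diluted in water for injection. Tail blood (3 μL) taken on days 8 (predose), 9, 12, 14, 16, 19, 21 and 28 p.i., diluted 1:10 in red cell lysis buffer and counted by haemocytometer.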

[21] = test system: Trypanosoma cruzi; assay: as §2, with “infection followed by cyclophosphamide induced immunosuppression […]” for “infection”, “51” for “28”; assay type: functional, organism-based; settings: time 20.0 day
Outline: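 Same infection (female Swiss mice, 5 x 10⁴ trypomastigotes ip) and 20-day oral course from day 8 p.i. After 10 days' rest, mice with very low or undetectable parasitemia got three cycles of cyclophosphamide, 50 mg/kg ip daily for 4 days then 3 days' rest, starting day 37 p.i. Blood parasitemia checked on days 37, 44, 51 and 58 p.i. by haemocytometer, with PCR detection also used.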

[22] = test system: Trypanosoma cruzi; assay: as §2, with “at 50” for “at 20”; assay type: functional, organism-based; settings: time 20.0 day
Outline: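 Female Swiss mice, 5 per group, infected i.p. with 5 x 10^4 bloodstream trypomastigotes (Tulahuen). Oral dosing once daily for 20 days from day 8 p.i., vehicle HPMC-SV with 5% DMSO. Tail blood, 3 μL diluted 1:10 in RBC lysis, counted by haemocytometer on days 8–28 p.i.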

[23] = Thermodynamic solubility of compound in PEG400; assay type: physicochemical
[24] = test system: Trypanosoma cruzi; assay: Antitrypanosomal activity against bloodstream trypomastigotes form of Trypanosoma cruzi CL Brener infected in BALB/c mouse assessed as reduction in parasitemia at 50 mg/kg, po administered 5 days after 114 days post infection followed by cyclophosphamide induced immunosuppression on day 143 post infection and measured for 149 days by bioluminescence analysis; assay type: functional, organism-based; settings: time 5.0 day
Outline: (§3)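 Female BALB/c mice, 8 weeks old, ~18 g, 5 per group. Infected i.p. with 10^3 bloodstream trypomastigotes of bioluminescent CL Brener (pTRIX2-RE9h). From day 114 p.i., oral dosing once daily for 5 days: reference drugs at 100 mg/kg in HPMC-SV with 5% DMSO, PEG400 vehicle at 50 mg/kg. Cyclophosphamide 200 mg/kg i.p. on days 135, 139 and 143. Final imaging day 149. Ex vivo organ bioluminescence days 149-151.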

[25] = test system: Trypanosoma cruzi; assay: Antitrypanosomal activity against bloodstream trypomastigotes form of Trypanosoma cruzi CL Brener infected in BALB/c mouse assessed as reduction in parasite in caecum at 50 mg/kg, po qd administered for 5 days starting from day 114 post infection followed by cyclophosphamide induced immunosuppression on days 135, 139 and 143 post infection and measured for 149 days by bioluminescence analysis; assay type: functional, organism-based; settings: time 5.0 day; outline: as §3
[26] = test system: Trypanosoma cruzi; assay: Antitrypanosomal activity against bloodstream trypomastigotes form of Trypanosoma cruzi CL Brener infected in BALB/c mouse assessed as reduction of parasite in small intestine at 50 mg/kg, po qd administered for 5 days starting from day 114 post infection followed by cyclophosphamide induced …; assay type: functional, organism-based; settings: time 5.0 day
[27] = test system: Trypanosoma cruzi; assay: Antitrypanosomal activity against bloodstream trypomastigotes form of Trypanosoma cruzi CL Brener infected in BALB/c mouse assessed as reduction of parasite in mouth/nasal region at 50 mg/kg, po qd administered for 5 days starting from day 114 post infection followed by cyclophosphamide induced …; assay type: functional, organism-based; settings: time 5.0 day

Row | SMILES | IC50 [1] [nM] | IC90 [1] [nM] | IC50 [2] [nM] | solubility kinetic at 0.25 h [4] [µg/mL] | selectivity ratio [8] | IC50 [11] [nM] | IC50 [12] [nM] | IC90 [12] [nM] | IC50 [13] [nM] | %max [14] [%] | selectivity ratio [17] | also measured
1 | O=[N+]([O-])c1cn2c(n1)OC[C@@H](OCc1ccc(-c3ccc(C(F)(F)F)cc3Cl)cc1)C2 | 3700 | 8000 | 34000 | 0.48 (≈ 1.06 µM) | 9.2 | – | – | – | – | – | – | half-life at 1 h [3]: > 4.17 h; IC50 [5]: > 20000 nM; concentration at 24 h [6]: 9.1 µM; inhibition at 10 µg/mL [7]: 94%
2 | O=[N+]([O-])c1cn2c(n1)OC[C@H](OCc1ccc(-c3ccc(C(F)(F)F)cc3Cl)cn1)C2 | 670 | 2900 | 50000 | 1 (≈ 2.2 µM) | 75 | – | – | – | – | – | – | solubility kinetic at 0.25 h [9]: 299 µg/mL (≈ 657 µM)
3 | O=[N+]([O-])c1nc2n(n1)C[C@H](O)CO2 | 1600 | 6300 | > 100000 | 8750 (≈ 47000 µM) | > 63 | – | – | – | – | – | – | inhibition at […] [10]: 58%
4 | O=[N+]([O-])c1cn2c(n1)OC[C@H](OCC#Cc1ccc(-c3ccc(OC(F)(F)F)cc3)cn1)C2 | – | – | – | < 0.1 | – | > 37000 | 670 | 2200 | > 10000 | 94 | > 55 | solubility kinetic at 0.25 h [9]: 3 µg/mL (≈ 6.52 µM); remaining at 1 h [15]: 74%; remaining at 1 h [16]: 68%
5 | O=[N+]([O-])c1cn2c(n1)OC[C@H](OCC#Cc1ccc(-c3ccc(C(F)(F)F)cc3)cn1)C2 | – | – | – | 0.68 (≈ 1.53 µM) | – | > 37000 | 270 | 1700 | > 10000 | 95 | > 137 | solubility kinetic at 0.25 h [9]: 7.6 µg/mL (≈ 17.1 µM); remaining at 1 h [15]: 76%; remaining at 1 h [16]: 58%
6 | O=[N+]([O-])c1cn2c(n1)OC[C@@H](OCC#Cc1ccc(-c3ccc(OC(F)(F)F)cc3)cn1)C2 | 320 | 990 | > 100000 | 0.49 (≈ 1.06 µM) | > 313 | > 37000 | 730 | 1000 | > 10000 | 99 | > 51 | inhibition at 0.37 µg/mL [18]: 44%; half-life at 1 h [3]: > 4.17 h
7 | CC1(COCc2ccc(OCc3ccccc3)cc2)Cn2cc([N+](=O)[O-])nc2S1(=O)=O (stereo not given) | 83 | 240 | > 100000 | < 0.1 | > 1200 | – | – | – | – | – | – | inhibition at 3.3 µg/mL [19]: 59%; half-life at 1 h [3]: 0.417 h
8 | O=[N+]([O-])c1cn2c(n1)OC[C@@H](OCC#Cc1ccc(-c3ccc(C(F)(F)F)cc3)cn1)C2 | 230 | 590 | > 100000 | 0.33 (≈ 0.743 µM) | > 435 | > 37000 | 510 | 1700 | > 10000 | 97 | > 73 | inhibition at […] [10]: 48%
9 | CC[C@@H]([C@H](C)O)n1ncn(-c2ccc(N3CCN(c4ccc(OC[C@@H]5CO[C@@](Cn6cncn6)(c6ccc(F)cc6F)C5)cc4)CC3)cc2)c1=O [POSACONAZOLE] | – | – | – | – | – | > 1000 | 1.2 | 4.9 | 52 | 85 | > 833 | Activity [20]: Active; Activity [21]: Active
10 | CC1(COc2ccc(-c3ccc(F)cc3)cn2)CCn2cc([N+](=O)[O-])nc2O1 (stereo not given) | – | – | – | – | – | – | – | – | – | – | – | inhibition at 3.3 µg/mL [19]: 50%
11 | O=[N+]([O-])c1cn2c(n1)OCC(COc1ccc(-c3ccc(F)cc3)cn1)C2 (stereo not given) | 22 | 190 | > 100000 | 1.1 (≈ 2.97 µM) | > 4540 | – | – | – | – | – | – | inhibition at […] [10]: 29%
12 | CC1(COc2ccc(OC(F)(F)F)cc2)CCn2cc([N+](=O)[O-])nc2O1 (stereo not given) | 450 | 930 | – | – | – | – | – | 1000 | – | 100 | – | inhibition at 3.3 µg/mL [19]: 52%; Activity [22]: Active
13 | O=[N+]([O-])c1cn2c(n1)OC[C@H](Oc1ccc(OC(F)(F)F)cc1)C2 | 400 | 1000 | > 100000 | – | > 250 | > 73000 | 1200 | 1700 | > 10000 | 99 | > 61 | solubility thermodynamic [23]: 21000 µg/mL (≈ 60800 µM); Activity [24]: Active; Activity [25]: Active; Activity [26]: Active; concentration at 24 h [6]: 11 µM; Activity [27]: Active

Reference: ChEMBL document CHEMBL4706606, “Re-evaluating pretomanid analogues for Chagas disease: Hit-to-lead studies reveal both in vitro and in vivo trypanocidal efficacy” (Eur J Med Chem, 2020)
